According to ChEMBL document CHEMBL2169867, “Novel β-amino acid derivatives as inhibitors of cathepsin A” (J Med Chem, 2012):
Blank lines part the entries; values can stand above or below the compound they belong to. Active and inactive are the calls of the source. The rule behind the calls is not given here.

Experiments:
[1] = Oral bioavailability in Sprague-Dawley rat at 10 mg/kg; assay type: ADME, organism-based; settings: in vivo
[2] = test system: Salmonella typhimurium; assay: Genotoxicity against Salmonella typhimurium by AMES test; assay type: toxicity, organism-based; settings: salmonella enterica subsp. enterica serovar typhimurium
[3] = molecular target: Neprilysin (Homo sapiens, UniProt P08473); assay: Inhibition of human recombinant NEP using Mca-RPPGFSAFK(Dnp)-OH as substrate incubated for 15 mins prior to substrate addition measured after 20 to 30 mins by fluorimetric analysis
Outline: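 Recombinant human NEP and inhibitor preincubated 15 min at room temperature in reaction buffer, then substrate added. Fluorescence read after 20-30 min at room temperature. % inhibition and IC50 calculated against internal high and low controls.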

[4] = molecular target: CYP3A4 (Homo sapiens, UniProt P08684); assay: Induction of CYP3A4 relative to control; assay type: ADME; settings: human
[5] = Solubility of the compound; assay type: physicochemical
[6] = Genotoxicity in micronucleus
[7] = Drug metabolism in rat liver microsomes; assay type: ADME, Microsome; settings: read-out: Drug metabolism
[8] = Lipophilicity, log D of the compound; assay type: physicochemical; settings: octanol/water
[9] = molecular target: Voltage-gated inwardly rectifying potassium channel KCNH2 (Homo sapiens, UniProt Q12809); assay: Inhibition of human ERG
[10] = Drug metabolism in human liver microsomes; assay type: ADME, Microsome; settings: read-out: Drug metabolism
[11] = test system: Mus musculus; assay: Cardioprotective activity against angiotensin 2-induced cardiac hypertrophy in B6.129P2-ApoE/J mouse assessed as mean arterial pressure at 100 mg/kg, po administered QD after 4 weeks (reference value: 99.03 6.82 mmHg); assay type: functional, Heart
[12] = test system: Mus musculus; assay: Toxicity in B6.129P2-ApoE/J mouse assessed as body weight at 100 mg/kg, po administered QD after 4 weeks (reference value: 30.48 0.52 g); assay type: organism-based; parameters: dose 100 mg/kg, route oral; settings: in vivo, 672 h
[13] = test system: Mus musculus; assay: Cardioprotective activity against angiotensin 2-induced cardiac hypertrophy in B6.129P2-ApoE/J mouse assessed as left ventricular relaxation time at 100 mg/kg, po administered QD after 4 weeks (reference value: 8.73 0.41 ms); assay type: functional, Heart left ventricle
[14] = Cmax in Sprague-Dawley rat plasma at 10 mg/kg, po; assay type: ADME, organism-based; parameters: dose 10 mg/kg, route oral
Outline: (§1)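 Male Sprague-Dawley rats; single oral 10 mg/kg in glycofurol 75 (19%)/Cremophor RH40 (6%)/water (75%). Plasma and heart sampled at eight time points over 24 h, three animals per time point, nonserial design. Heart homogenized with water (2 g per 1 g tissue). Concentrations measured by LC-MS/MS with a structurally related internal standard; AUC(0-inf) taken from plasma concentration-time curves.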

[15] = molecular target: Cathepsin A (Homo sapiens); assay: Inhibition of cathepsin A
[16] = test system: Mus musculus; assay: Cardioprotective activity against angiotensin 2-induced cardiac hypertrophy in B6.129P2-ApoE/J mouse assessed as ejection fraction at 100 mg/kg, po administered QD after 4 weeks (reference value: 51.14 2.49 %); assay type: functional, Heart
[17] = molecular target: T1, Lysosomal protective protein (Homo sapiens, UniProt P10619); assay: Inhibition of human recombinant Myc-His10-tagged cathepsin A expressed in baculovirus infected Sf9 cells using BodipyFL labeled bradykinin as substrate incubated for 15 mins prior to substrate addition measured after 15 mins by fluorimetric analysis
T1 sequence (P10619 whole entry): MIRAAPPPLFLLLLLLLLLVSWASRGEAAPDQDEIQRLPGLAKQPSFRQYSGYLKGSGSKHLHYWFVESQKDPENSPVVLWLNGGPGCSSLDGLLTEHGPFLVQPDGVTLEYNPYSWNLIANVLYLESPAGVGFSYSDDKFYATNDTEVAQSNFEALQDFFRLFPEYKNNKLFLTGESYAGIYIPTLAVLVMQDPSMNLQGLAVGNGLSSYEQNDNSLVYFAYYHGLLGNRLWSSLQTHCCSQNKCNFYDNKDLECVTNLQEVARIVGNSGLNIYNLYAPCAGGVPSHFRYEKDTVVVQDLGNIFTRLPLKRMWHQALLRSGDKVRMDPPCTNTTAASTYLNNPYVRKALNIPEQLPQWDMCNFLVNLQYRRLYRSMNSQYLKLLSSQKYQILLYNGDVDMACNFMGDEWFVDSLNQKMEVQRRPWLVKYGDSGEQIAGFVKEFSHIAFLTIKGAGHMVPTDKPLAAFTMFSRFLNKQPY

[18] = test system: Rattus norvegicus; assay: Antihypertensive activity in Wistar rat assessed as bradykinin-dependent diuresis at 10 mg/kg, iv administered as bolus measured as urine flow rate (reference value: 11.6 uL/min); assay type: functional
Outline: (§2)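 Anesthetized male Wistar rats prepared with urethane, carotid/jugular cannulae, continuous albumin-saline infusion and ureteral urine collection. Compound given as iv bolus at 10 mg/kg, alone or with HOE140 0.5 mg/kg iv. Urine volume measured over five successive 20 min periods; two-way ANOVA with Bonferroni post-tests, p < 0.05.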

[19] = test system: Rattus norvegicus; assay: Cardioprotective activity against ventricular ischemia/reperfusion in Wistar rat assessed as duration of burst-pacing-induced atrial fibrillation at 30 mg/kg, po administered QD after 3 months (reference value: 25.00 18.09 s); assay type: functional, Cardiac atrium
[20] = test system: Rattus norvegicus; assay: Antihypertensive activity in Wistar rat assessed as increase in bradykinin level in urine at 30 mg/kg, po relative to vehicle-treated control; assay type: functional
Outline: (§3)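 Male Wistar rats dosed po at 30 mg kg⁻¹ day⁻¹. Urine collected over 6 h before and after treatment. Bradykinin measured by commercial RIA; creatinine excretion also determined. Mean ± SEM, n = 9-10; paired t test.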

[21] = AUC (0 to infinity) in Sprague-Dawley rat plasma at 10 mg/kg, po; assay type: ADME, organism-based; parameters: time infinity, dose 10 mg/kg, route oral; outline: as §1
[22] = test system: Mus musculus; assay: Cardioprotective activity against angiotensin 2-induced cardiac hypertrophy in B6.129P2-ApoE/J mouse assessed as left ventricular wet weight at 100 mg/kg, po administered QD after 4 weeks (reference value: 182.03 […]); assay type: functional, Heart left ventricle
[23] = Cmax in Sprague-Dawley rat heart at 10 mg/kg, po; assay type: ADME, organism-based; parameters: dose 10 mg/kg, route oral; outline: as §1
[24] = test system: Rattus norvegicus; assay: Effect on glomerular filtration rate in Wistar rat assessed as change in creatinine excretion at 30 mg/kg, po relative to vehicle-treated control; assay type: functional, organism-based; parameters: dose 30 mg/kg; outline: as §3
[25] = test system: Mus musculus; assay: Cardioprotective activity against angiotensin 2-induced cardiac hypertrophy in B6.129P2-ApoE/J mouse assessed as left ventricular end diastolic pressure at 100 mg/kg, po administered QD after 4 weeks (reference value: 15.49 1.95 mmHg); assay type: functional, Heart left ventricle
[26] = AUC (0 to infinity) in Sprague-Dawley rat heart at 10 mg/kg, po; assay type: ADME, organism-based; parameters: time infinity, dose 10 mg/kg, route oral; outline: as §1
[27] = test system: Rattus norvegicus; assay: Antihypertensive activity in Wistar rat assessed as bradykinin-dependent diuresis at 10 mg/kg, iv administered as bolus measured as urine flow rate in presence of HOE140 (reference value: 11.6 uL/min); assay type: functional; outline: as §2
[28] = test system: Mus musculus; assay: Cardioprotective activity against angiotensin 2-induced cardiac hypertrophy in B6.129P2-ApoE/J mouse assessed as left ventricular end systolic pressure at 100 mg/kg, po administered QD after 4 weeks (reference value: 139.36 9.79 mmHg); assay type: functional, Heart left ventricle
[29] = test system: Rattus norvegicus; assay: Antihypertensive activity in Wistar rat assessed as bradykinin-dependent diuresis at 1 mg/kg, iv administered as bolus measured as urine flow rate (reference value: 11.6 uL/min); assay type: functional
[30] = test system: Mus musculus; assay: Ratio of left ventricular wet weight to body weight in B6.129P2-ApoE/J mouse at 100 mg/kg, po administered QD after 4 weeks (reference value: 5.99 0.28 mg/g); assay type: functional
[31] = test system: Mus musculus; assay: Cardioprotective activity against angiotensin 2-induced cardiac hypertrophy in B6.129P2-ApoE/J mouse assessed as heart rate at 100 mg/kg, po administered QD after 4 weeks (reference value: 403.23 7.98 bpm); assay type: functional

Sequence of CYP3A4 (P08684 whole entry): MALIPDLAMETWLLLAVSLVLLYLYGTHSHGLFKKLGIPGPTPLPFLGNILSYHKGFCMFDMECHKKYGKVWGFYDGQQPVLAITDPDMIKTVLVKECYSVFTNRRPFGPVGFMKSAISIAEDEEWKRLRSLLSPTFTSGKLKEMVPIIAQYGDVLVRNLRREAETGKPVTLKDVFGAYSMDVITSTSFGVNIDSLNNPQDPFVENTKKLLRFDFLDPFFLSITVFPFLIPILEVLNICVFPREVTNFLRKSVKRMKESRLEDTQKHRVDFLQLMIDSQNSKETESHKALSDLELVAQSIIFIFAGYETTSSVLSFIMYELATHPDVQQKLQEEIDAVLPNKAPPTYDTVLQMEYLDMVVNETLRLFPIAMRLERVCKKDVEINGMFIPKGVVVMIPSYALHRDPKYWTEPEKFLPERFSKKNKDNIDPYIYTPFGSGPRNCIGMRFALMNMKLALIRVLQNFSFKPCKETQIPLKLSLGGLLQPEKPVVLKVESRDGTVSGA
Sequence of Neprilysin (P08473 whole entry): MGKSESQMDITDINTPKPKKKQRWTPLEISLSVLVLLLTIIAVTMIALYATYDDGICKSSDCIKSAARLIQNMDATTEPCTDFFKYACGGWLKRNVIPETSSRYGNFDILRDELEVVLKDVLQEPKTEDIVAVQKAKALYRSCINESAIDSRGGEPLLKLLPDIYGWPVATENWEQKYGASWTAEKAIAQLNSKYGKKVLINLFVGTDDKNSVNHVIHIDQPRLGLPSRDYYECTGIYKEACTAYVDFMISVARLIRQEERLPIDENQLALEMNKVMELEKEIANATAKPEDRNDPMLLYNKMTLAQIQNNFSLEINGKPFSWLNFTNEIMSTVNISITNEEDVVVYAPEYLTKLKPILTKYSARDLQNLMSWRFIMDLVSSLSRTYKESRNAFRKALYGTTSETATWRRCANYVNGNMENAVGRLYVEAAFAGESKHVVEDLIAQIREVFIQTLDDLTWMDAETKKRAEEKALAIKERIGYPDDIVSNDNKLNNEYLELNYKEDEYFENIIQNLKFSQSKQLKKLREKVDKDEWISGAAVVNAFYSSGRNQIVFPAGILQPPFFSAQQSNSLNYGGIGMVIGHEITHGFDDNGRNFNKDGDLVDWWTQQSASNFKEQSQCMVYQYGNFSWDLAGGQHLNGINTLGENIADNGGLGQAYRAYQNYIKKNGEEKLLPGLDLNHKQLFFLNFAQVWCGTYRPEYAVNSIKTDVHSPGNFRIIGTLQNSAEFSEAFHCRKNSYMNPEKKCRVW
Sequence of Voltage-gated inwardly rectifying potassium channel KCNH2 (Q12809 whole entry): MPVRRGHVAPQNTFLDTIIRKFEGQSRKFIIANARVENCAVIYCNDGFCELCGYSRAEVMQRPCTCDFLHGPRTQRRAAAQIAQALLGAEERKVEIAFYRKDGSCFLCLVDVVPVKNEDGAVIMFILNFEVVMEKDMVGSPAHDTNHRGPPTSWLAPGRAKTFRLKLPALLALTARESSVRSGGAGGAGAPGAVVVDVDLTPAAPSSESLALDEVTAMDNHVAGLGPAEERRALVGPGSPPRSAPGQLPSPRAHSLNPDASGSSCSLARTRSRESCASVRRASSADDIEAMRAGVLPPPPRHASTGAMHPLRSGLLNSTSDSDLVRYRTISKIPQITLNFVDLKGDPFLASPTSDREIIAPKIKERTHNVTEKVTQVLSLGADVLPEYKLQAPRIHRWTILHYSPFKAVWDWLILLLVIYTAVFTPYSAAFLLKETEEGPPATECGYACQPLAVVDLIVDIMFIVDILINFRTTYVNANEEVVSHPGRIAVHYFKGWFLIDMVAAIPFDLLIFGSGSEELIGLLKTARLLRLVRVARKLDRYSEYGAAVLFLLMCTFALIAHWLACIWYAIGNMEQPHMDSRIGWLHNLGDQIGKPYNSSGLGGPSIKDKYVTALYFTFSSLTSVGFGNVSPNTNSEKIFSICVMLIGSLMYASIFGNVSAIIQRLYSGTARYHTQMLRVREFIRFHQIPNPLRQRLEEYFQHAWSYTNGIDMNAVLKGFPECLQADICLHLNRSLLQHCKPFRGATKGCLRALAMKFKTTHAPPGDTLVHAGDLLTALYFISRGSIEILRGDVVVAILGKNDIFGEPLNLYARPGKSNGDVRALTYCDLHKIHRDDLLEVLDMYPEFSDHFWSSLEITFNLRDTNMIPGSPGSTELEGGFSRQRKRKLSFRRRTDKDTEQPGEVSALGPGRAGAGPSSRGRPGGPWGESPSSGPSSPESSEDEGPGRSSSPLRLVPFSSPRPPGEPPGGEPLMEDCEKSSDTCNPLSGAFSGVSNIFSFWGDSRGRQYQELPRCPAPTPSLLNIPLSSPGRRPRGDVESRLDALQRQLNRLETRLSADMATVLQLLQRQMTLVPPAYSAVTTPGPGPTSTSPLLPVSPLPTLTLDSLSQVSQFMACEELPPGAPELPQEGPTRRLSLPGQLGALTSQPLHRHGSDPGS

bioavailability [1]: < 5%
inhibition [3]: Active
Emax [4]: 0%
solubility [5]: > 180 µg/mL
metabolised [7]: 10%
logD [8]: -0.16
metabolised [10]: 10%
SMILES: Cc1ccccc1[C@H](CC(=O)O)NC(=O)c1cc(=O)n(-c2ccccc2F)[nH]1
Activity [2]: Non-toxic
Activity [6]: Non-toxic
IC50 [9]: > 10000 nM

Cmax [14]: 22200 ng/mL
IC50 [15]: 26 nM
IC50 [17]: 26 nM
AUC(0-inf) [21]: 130000 ng·h/mL
Cmax [23]: 3720 ng/mL
IC50 [3]: 1900 nM
Emax [4]: 9%
AUC(0-inf) [26]: 16000 ng·h/mL
SMILES: COc1cc(C(=O)N[C@@H](CC(=O)O)c2ccccc2C)nn1-c1ccccc1F
Activity [11]: 95.88 mmHg
Activity [12]: 29.63 g
Time [13]: 7.05 ms
Activity [16]: 57.89%
Activity [18]: 18.3 µL/min
Time [19]: 0.69 s
fold change (FC) [20]: 2
Activity [22]: 142.69 mg
Activity [24]: inactive
Activity [25]: 8.32 mmHg
Activity [27]: 15.3 µL/min
Activity [28]: 129.95 mmHg
Activity [29]: 14.3 µL/min
Ratio [30]: 4.84 mg/g
Activity [31]: 407.11 bpm
